Source: PubChem
An excerpt weighted towards active compounds, which were near 2.2% of everything screened.
M5 ag = human M5 muscarinic receptor agonists, primary screen, CHO-K1 cells, Fluo-8 calcium fluorescence. activation, % at 3 µM. AID 624037, 2012. Muscarinic acetylcholine receptor M5 (Homo sapiens), P08912. hit rate 0.19% among 360,000. CHO-K1 hM5 cells; 0% DMSO wells, 100% maximal acetylcholine response;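 active = activation above the run's mean over test compounds plus 3 SD, cut at about 23% in these data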;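 note: signal is peak over basal fluorescence ratio across the kinetic read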
CHRM5 PAM = human M5 muscarinic receptor positive allosteric modulators, primary screen, CHO-K1 cells, Fluo-8 calcium fluorescence | AID 624038, 2012 | activation, % at 3 µM | CHO-K1 hM5, ACh EC20 PAM; 0% = ACh EC20, 100% = ACh EC100 | hit rate 0.3% among 360,000;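 active = activation above the run cutoff, the mean activation of all test compounds plus 3 SD, cut at about 18% in these data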
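System – CHO-K1 hM5 cells · Compound – 3 µM, single dose · Incubation – compound preincubation 140 s before EC20 acetylcholine addition · Technique – Fluo-8 calcium fluorescence · Measure – Max/basal fluorescence ratio as % of EC20–EC100 ACh window · Benchmarks – low control EC20 acetylcholine (0%), high control EC100 acetylcholine (100%) · Replication – singlicate, one well per test compound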
M5 antag = human M5 muscarinic receptor antagonists, primary screen, CHO cells, Fluo-8 calcium fluorescence; Muscarinic acetylcholine receptor M5 (Homo sapiens), P08912; CHO-hM5 cells, ACh EC80; inhibition, % at 3 µM; hit rate 0.59% among 360,000;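 active = inhibition above a per-plate cutoff, the mean of that plate's test compounds plus 3 SD, cut at about 27% in these data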
M1 ag = human M1 muscarinic receptor agonists, primary screen, Fluo-8 calcium fluorescence, CHO-K1 cells, HTS; Muscarinic acetylcholine receptor M1 (Homo sapiens), P11229; CHO-K1 hM1, agonist mode; 0% DMSO, 100% acetylcholine EC100; activation, % at 3 µM; hit rate 0.33% among 360,000; AID 588814, 2011;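 active = activation above the run's mean compound activation plus 3 SD, cut at about 16% in these data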;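 note: peak over basal fluorescence ratio within a 140 s kinetic read after compound addition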
Target sequence (P11229 whole entry, looked up): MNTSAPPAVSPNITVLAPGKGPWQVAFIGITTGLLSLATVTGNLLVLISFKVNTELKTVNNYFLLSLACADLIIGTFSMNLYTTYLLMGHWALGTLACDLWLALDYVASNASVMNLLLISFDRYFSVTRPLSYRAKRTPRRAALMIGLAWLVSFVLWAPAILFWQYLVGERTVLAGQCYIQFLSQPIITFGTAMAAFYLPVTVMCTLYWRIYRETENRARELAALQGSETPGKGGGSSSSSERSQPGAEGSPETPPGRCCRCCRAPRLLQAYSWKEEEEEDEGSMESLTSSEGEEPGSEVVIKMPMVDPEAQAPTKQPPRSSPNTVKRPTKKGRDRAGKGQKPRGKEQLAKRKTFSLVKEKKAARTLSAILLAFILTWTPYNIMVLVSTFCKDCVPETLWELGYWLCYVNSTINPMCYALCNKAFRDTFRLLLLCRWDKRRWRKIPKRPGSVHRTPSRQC
M1 antag = human M1 muscarinic receptor antagonists, primary screen, CHO-K1 cells, Fluo-8 calcium fluorescence, 1536-well; inhibition, % at 3 µM; Muscarinic acetylcholine receptor M1 (Homo sapiens), P11229; hit rate 1.3% among 360,000; CHO-K1 hM1, ACh EC80 antagonist;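 active = percent inhibition above its own plate's cutoff, namely the mean of that plate's compound wells plus 3 SD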;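 note: peak over basal fluorescence ratio during 140 s after agonist addition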
M1 PAM = human M1 muscarinic receptor positive allosteric modulators, primary screen, CHO-K1 cells, Fluo-8 calcium fluorescence, 1536-well; AID 588819, 2011; hit rate 0.088% among 360,000; CHO-K1 hM1, ACh EC20; 0% = ACh EC20, 100% = maximal ACh; Muscarinic acetylcholine receptor M1 (Homo sapiens), P11229; activation, % at 3 µM; in the data active = activation above about 19%, passing the limit was not always enough
Large screens that a line does not name were inactive.

Cc1ccc(C(=O)N/C(=C\c2ccccc2)C(=O)NCCN2CCOCC2)cc1	none
COc1cc(/C=N/N2C(=O)CSC2=S)ccc1O	none
CC1CCc2nn(CC(=O)N3CCc4ccccc43)cc2C1 (configuration not stated)	M1 antag 102
OC(C#CCN1CCCC1)(c1ccccc1)c1cccnc1 (configuration not stated)	M5 antag 76, M1 antag 99
CC1(C)N=C(N)N=C(N)N1c1cc(Cl)ccc1Cl	none
COC(=O)C1=C(C)NC(=O)C1(NS(=O)(=O)c1ccc(NC(C)=O)cc1)C(F)(F)F (configuration not stated)	none
CCc1ccc(NC(=O)c2ccc(NC3=NC4CS(=O)(=O)CC4S3)cc2)cc1 (configuration not stated)	none
CC(C)Oc1ccc(C(=O)Nc2cccc(S(=O)(=O)N3CCCC3)c2)cc1	M1 antag 47.5
N=c1ncn(C2OC(CO)C(O)C2O)c2nc(Br)[nH]c12 (configuration not stated)	none
COc1ccc(C(=O)C2CCCN(Cc3ccc4c(c3)OCCO4)C2)cc1F (configuration not stated)	none
CN(CCNC(=O)C1CCCN(c2ncnc3c2nc2n3CCCCC2)C1)Cc1ccccc1 (configuration not stated)	none
CCN(CC)CCOC(=O)C(c1ccccc1)c1ccccc1	M5 antag 97.7, M1 antag 96.5
Nc1nc(Cl)cc(N2CCC(c3cc(-c4ccc(Cl)cc4)n[nH]3)CC2)n1	M5 antag 39, M1 antag 38
COc1ccc(OC(C)C(=O)Nc2cccc(OC)c2)cc1 (configuration not stated)	CHRM5 PAM 19.1
Cc1ccc([C@H]2C[C@@H](n3cc(COC(=O)c4ccccc4)nn3)[C@H](O)CN2C(=O)c2cccs2)cc1	none
O=C(COc1ccccc1Br)Nc1ccc(S(=O)(=O)N2CCCC2)cc1	M1 antag 42
CC(Oc1ccccc1Cl)C(=O)Nc1ccc(S(=O)(=O)N2CCCC2)cc1 (configuration not stated)	M1 antag 91
CC(=O)c1ccc(N2CCN(S(=O)(=O)c3ccc4c(c3)CC(C)N4C(=O)C3CC3)CC2)cc1 (configuration not stated)	none
C=CCn1c(C)c(C(C)=O)c(N2CCCC2)nc1=S	M1 antag 97.9
COc1ccc(Oc2ncnc3sccc23)cc1	CHRM5 PAM 18
COc1cccc(/C=N/NC(=O)c2cc(-c3ccccn3)nc3ccccc23)c1O	M1 antag 37
C=C(Cl)COc1ccc2c(C)cc(=O)oc2c1	CHRM5 PAM 18
COC(=O)c1[nH]c2ccc(Cl)cc2c1NC(=O)CCN1CCN(C2CCCCC2)CC1	M1 antag 62
Fc1cccc(Cc2noc(CN3CCCN(C4Cc5ccccc5C4)CC3)n2)c1	M1 antag 93.3
N#Cc1ccc(Cl)cc1NC(=O)COC(=O)c1cccc(S(=O)(=O)N2CCOCC2)c1	none
COc1ccccc1C(=O)COC(=O)Cc1ccccc1F	none
CC(C)(C)OC(=O)N1CCCC(C(=O)Nc2cccc(C(=O)NCCc3ccccc3)c2)C1 (configuration not stated)	none
CC(C)c1ccc(NS(=O)(=O)c2ccc(N3C(=O)CCC3=O)cc2)cc1	M5 antag 27.1
O=C(NCC(c1ccccc1Cl)N1CCCC1)c1ccc(N2CCCC2=O)cc1 (configuration not stated)	M1 antag 55.7
